Consider 20 compounds from ChEMBL document CHEMBL1811786, “Identification of MK-5710 ((8aS)-8a-methyl-1,3-dioxo-2-[(1S,2R)-2-phenylcyclo- propyl]-N-(1-phenyl-1H-pyrazol-5-yl)hexahydro-imidazo[1,5-a]pyrazine-7(1H)-carboxamide), a potent smoothened antagonist for use in Hedgehog pathway dependent malignancies, part 2” (Bioorg Med Chem Lett, 2011).

Data set [1] has as its target T1, Protein smoothened (Homo sapiens, UniProt Q99835). As to the kind of experiment: Displacement of BODIPY-cyclopamine from human Smo expressed in HEK293 cells in presence of 2% fetal calf serum. The class given is cell-based. Summed up:
(§1)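 Competition binding: displacement of fluorescently labeled bodipy-cyclopamine from recombinant human Smo expressed in HEK-293 cells. Run in 2% fetal calf serum and, separately, in 20% normal human serum. IC50 values are means of at least five experiments.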

In data set [2] the target is T1, Protein smoothened. Briefly: Displacement of BODIPY-cyclopamine from human Smo expressed in HEK293 cells in presence of 20% normal human serum. The data set is classed as cell-based. In short, it runs like this: as §1
The species entered for data set [3] is Rattus norvegicus. Briefly: Clearance in rat. The data set is classed as ADME, organism-based. As to conditions: in vivo.
Data set [4] can be described thus: Half life in rat. The class given is ADME, organism-based. As to conditions: in vivo.
Data set [5] can be described thus: Volume of distribution at steady state in rat. The data set is classed as ADME, organism-based. The note with it: in vivo, read-out: Vdss.
A short description of data set [6]: Oral bioavailability in rat. The data set is classed as ADME, organism-based. As to conditions: in vivo.
A short description of data set [7]: Antiproliferative activity against irradiated Ptch +/- mouse medulloblastoma cells. As to conditions: Medulloblastoma cell, light or radiation study. The data set is classed as functional. In short, it runs like this: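 Proliferation of irradiated Ptch +/- mouse medulloblastoma cells, which depend on the Hh pathway; readout reported as CC50.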
For data set [8], the species on record is Canis familiaris. As to the kind of experiment: Clearance in dog. The class given is ADME, organism-based, Canis lupus familiaris. As to conditions: in vivo.
The nature of data set [9]: Half life in dog. The data set is classed as ADME, organism-based, Canis lupus familiaris. The note with it: in vivo.
Data set [10] is described as follows: Volume of distribution at steady state in dog. The data set is classed as ADME, organism-based, Canis lupus familiaris. As to conditions: in vivo, read-out: Vdss.
Data set [11] in a line: Oral bioavailability in dog. As to conditions: in vivo. The data set is classed as ADME, organism-based, Canis lupus familiaris.
Data set [12] can be described thus: Plasma protein binding in human assessed as unbound fraction. The class given is ADME, cell-free.
Data set [13] concerns the target CYP2C9 (Homo sapiens, UniProt P11712). As to the kind of experiment: Inhibition of CYP2C9 at 10 uM. The data set is classed as ADME.
Data set [14] addresses CYP3A4 (Homo sapiens, UniProt P08684). As to the kind of experiment: Inhibition of CYP3A4 at 10 uM. The class given is ADME.

Usually IC50 stands for the concentration at which inhibition is half-maximal. One may read the clearance as the rate of elimination divided by the concentration. Read a low clearance as a low capacity for elimination. As a reminder, the half-life is the time needed for the level to fall by half in the phase considered. Low values mean rapid decline, high ones slow decline. The bioavailability is the share of a dose that reaches the circulation, judged against a reference dose that is usually intravenous. By CC50 is commonly meant the concentration that lowers cell viability or growth by half. As usually defined, the fraction unbound is free concentration divided by total concentration. In general, inhibition refers to how much of the control response was suppressed. Higher therefore signals a strong effect.

T1 sequence (Q99835 whole entry): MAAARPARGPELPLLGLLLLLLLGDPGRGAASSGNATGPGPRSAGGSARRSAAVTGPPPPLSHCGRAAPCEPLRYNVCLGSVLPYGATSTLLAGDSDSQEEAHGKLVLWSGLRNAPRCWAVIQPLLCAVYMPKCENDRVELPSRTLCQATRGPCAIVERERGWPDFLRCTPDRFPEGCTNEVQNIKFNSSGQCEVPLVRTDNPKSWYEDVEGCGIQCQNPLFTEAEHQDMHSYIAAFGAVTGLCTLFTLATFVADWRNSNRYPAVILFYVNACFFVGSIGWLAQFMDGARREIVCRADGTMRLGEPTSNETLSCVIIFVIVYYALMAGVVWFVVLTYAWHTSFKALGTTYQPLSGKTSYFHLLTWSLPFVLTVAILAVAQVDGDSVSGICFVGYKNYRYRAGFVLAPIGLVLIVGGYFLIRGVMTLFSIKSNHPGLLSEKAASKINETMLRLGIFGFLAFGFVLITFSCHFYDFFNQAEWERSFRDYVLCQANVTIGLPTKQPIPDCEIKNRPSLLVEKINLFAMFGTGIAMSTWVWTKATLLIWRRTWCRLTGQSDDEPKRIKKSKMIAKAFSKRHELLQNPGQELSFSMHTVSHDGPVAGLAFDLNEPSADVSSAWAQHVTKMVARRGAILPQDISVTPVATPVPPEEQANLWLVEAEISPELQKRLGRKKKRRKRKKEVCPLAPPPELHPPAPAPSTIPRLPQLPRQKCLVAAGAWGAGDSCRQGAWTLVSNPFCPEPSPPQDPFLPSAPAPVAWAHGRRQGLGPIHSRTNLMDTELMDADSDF
Chain of CYP2C9 (P11712 whole entry): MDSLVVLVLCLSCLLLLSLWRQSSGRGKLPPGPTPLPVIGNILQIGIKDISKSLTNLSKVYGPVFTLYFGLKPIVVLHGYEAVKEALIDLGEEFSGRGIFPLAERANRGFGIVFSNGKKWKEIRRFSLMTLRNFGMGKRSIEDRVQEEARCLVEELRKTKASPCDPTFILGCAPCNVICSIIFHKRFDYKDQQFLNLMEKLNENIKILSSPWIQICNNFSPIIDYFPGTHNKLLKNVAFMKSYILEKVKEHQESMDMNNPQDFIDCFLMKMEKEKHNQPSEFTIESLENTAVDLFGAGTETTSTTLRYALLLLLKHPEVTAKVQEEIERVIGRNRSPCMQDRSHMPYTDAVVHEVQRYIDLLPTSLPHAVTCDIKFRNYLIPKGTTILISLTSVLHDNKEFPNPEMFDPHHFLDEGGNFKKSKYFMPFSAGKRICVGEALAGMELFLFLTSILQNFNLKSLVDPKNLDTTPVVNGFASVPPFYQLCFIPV
Chain of CYP3A4 (P08684 whole entry): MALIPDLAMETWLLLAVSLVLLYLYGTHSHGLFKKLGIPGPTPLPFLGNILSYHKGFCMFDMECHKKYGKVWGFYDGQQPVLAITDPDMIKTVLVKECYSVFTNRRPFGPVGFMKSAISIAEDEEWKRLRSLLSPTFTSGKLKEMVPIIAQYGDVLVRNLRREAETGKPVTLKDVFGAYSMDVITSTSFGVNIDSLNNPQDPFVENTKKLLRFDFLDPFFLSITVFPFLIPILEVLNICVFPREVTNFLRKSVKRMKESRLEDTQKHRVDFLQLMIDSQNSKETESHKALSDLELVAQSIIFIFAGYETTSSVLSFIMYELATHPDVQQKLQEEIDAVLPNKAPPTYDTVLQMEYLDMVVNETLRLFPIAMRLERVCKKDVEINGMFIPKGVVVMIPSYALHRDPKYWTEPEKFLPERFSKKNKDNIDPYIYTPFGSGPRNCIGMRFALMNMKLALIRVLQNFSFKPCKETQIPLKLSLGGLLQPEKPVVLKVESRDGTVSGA

As for `O=C(Nc1ccccc1-c1ccccc1)N1CCN2C(=O)N(C3CC3c3ccccc3)C(=O)C2C1` (stereo in doubt; 6), the IC50 in [1] is 35 nM.

For `C[C@]12CN(C(=O)Nc3ccccc3-c3ccccc3)CCN1C(=O)N([C@H]1C[C@@H]1c1ccccc1)C2=O`, the IC50 in data set [1] was determined as 1200 nM; in data set [2] it was 1600 nM.

Consider `O=C(Nc1cccnc1-c1ccccc1)N1CCN2C(=O)N([C@H]3C[C@@H]3c3ccccc3)C(=O)[C@@H]2C1`, for which the IC50 in data set [1] and in data set [2] was 12 nM throughout. In data set [3], this compound gave a clearance of 54 mL/min/kg. The half-life in [4] was 4.9 h. Also, the Vd in data set [5] was determined as 6.7 L/kg. The bioavailability in data set [6] is 31%.

Consider `O=C(Nc1ccnn1-c1cccc(F)c1)N1CCN2C(=O)N([C@H]3C[C@@H]3c3ccccc3)C(=O)[C@@H]2C1`, for which the IC50 in data set [1] stood at 7 nM; in data set [2] it was 9 nM.

`O=C(Nc1cccnc1-c1cccc(Cl)c1)N1CCN2C(=O)N([C@H]3C[C@@H]3c3ccccc3)C(=O)[C@@H]2C1`: the IC50 was 4 nM in [1] and 15 nM in data set [2]. This compound had a clearance in data set [3] of 54 mL/min/kg. Moreover, the half-life in data set [4] was 1.3 h. Besides, in data set [5], the Vd stood at 4.1 L/kg.

Take `O=C(Nc1c(Cl)cc(F)cc1Cl)N1CCN2C(=O)N([C@H]3C[C@@H]3c3ccccc3)C(=O)[C@@H]2C1`: the IC50 in data set [1] is 180 nM; in data set [2], 520 nM.

With `O=C(Nc1cccc(Cl)c1Cl)N1CCN2C(=O)N([C@H]3C[C@@H]3c3ccccc3)C(=O)[C@H]2C1`, the IC50 in [1] turned out to be 650 nM.

Turning to `O=C(Nc1ccnn1-c1cccc(Cl)c1)N1CCN2C(=O)N([C@H]3C[C@@H]3c3ccccc3)C(=O)[C@@H]2C1`, the IC50 in data set [1] was found to be 18 nM; in [2], 32 nM.

On to `O=C(Nc1cccc(Cl)c1Cl)N1CCN2C(=O)N([C@@H]3C[C@H]3c3ccccc3)C(=O)[C@H]2C1`, for which the IC50 in data set [1] was 1700 nM.

Regarding `N#Cc1cccc(-c2ncccc2NC(=O)N2CCN3C(=O)N([C@H]4C[C@@H]4c4ccccc4)C(=O)[C@@H]3C2)c1`, the IC50 in data set [1] was 16 nM; in data set [2] it was 22 nM. In [3], the clearance worked out at 48 mL/min/kg. The half-life in [4] is 3.8 h. Further, the Vd in data set [5] came out at 6 L/kg. Besides, in [6], the bioavailability came out at 43%.

As for `C[C@@]12CN(C(=O)Nc3ccccc3-c3ccccc3)CCN1C(=O)N([C@H]1C[C@@H]1c1ccccc1)C2=O`, the figures for the IC50 in [1] and in data set [2] were 19 nM and 60 nM, respectively.

As for `O=C(Nc1ccccc1-c1ccccc1)N1CCN2C(=O)N(C3CC3c3ccccc3)C(=O)C2C1` (stereo in doubt; 5), the IC50 in [1] worked out at 95 nM.

Turning to `O=C(Nc1cccc(Cl)c1Cl)N1CCN2C(=O)N([C@H]3C[C@@H]3c3ccccc3)C(=O)[C@@H]2C1`, the results for the IC50 in [1] and in [2] were 230 nM and 690 nM, respectively. The compound further yielded a CC50 in data set [7] of 12 nM. Besides, the clearance was 46 mL/min/kg in data set [3] and 4 mL/min/kg in data set [8]. In addition, the figures for the half-life in data set [4] and in [9] were 2.2 h and 10 h, respectively. In addition, the Vd in [5] turned out to be 8 L/kg; in data set [10], 2.5 L/kg. Moreover, the bioavailability in data set [6] turned out to be 30%; in data set [11], 97%.

Consider `O=C(Nc1cccnc1-c1ccsc1)N1CCN2C(=O)N([C@H]3C[C@@H]3c3ccccc3)C(=O)[C@@H]2C1`, for which the results for the IC50 in data set [1] and in data set [2] were 21 nM and 42 nM, respectively. For the same compound, the clearance in data set [3] came to 58 mL/min/kg; in data set [8], 7.6 mL/min/kg. Also, the half-life in data set [4] was 10 h; in [9], 3.1 h. Also, the Vd stood at 10 L/kg in data set [5] and 1 L/kg in data set [10]. This compound registered a bioavailability in data set [6] of 41%.

`CN(C)C(=O)c1cc(Cl)c(NC(=O)N2CCN3C(=O)N([C@H]4C[C@@H]4c4ccccc4)C(=O)[C@@H]3C2)c(Cl)c1`: the IC50 stood at 77 nM in data set [1] and 120 nM in [2]. For the same compound, the clearance in [3] is 41 mL/min/kg. In addition, the half-life in data set [4] was 0.6 h. Moreover, the Vd in data set [5] is 2.1 L/kg.

On to `O=C(Nc1ccccc1-c1ccccc1)N1CCN2C(=O)N(C3CC3c3ccccc3)C(=O)C2C1` (stereo in doubt; 3), for which the IC50 in [1] stood at 48 nM.

For the compound `CS(=O)(=O)c1cc(Cl)c(NC(=O)N2CCN3C(=O)N([C@H]4C[C@@H]4c4ccccc4)C(=O)[C@@H]3C2)c(Cl)c1`, the IC50 is 42 nM in data set [1] and 68 nM in data set [2]. Moreover, the results for the clearance in data set [3] and in data set [8] were 5 mL/min/kg and 1.7 mL/min/kg, respectively. For the same compound, the half-life in data set [4] was 3.2 h; in data set [9], 1 h. Moreover, the Vd in [5] is 0.6 L/kg; in data set [10], 0.3 L/kg. For the same compound, the bioavailability in data set [6] was found to be 74%.

For `O=C(Nc1ccccc1-c1ccccc1)N1CCN2C(=O)N([C@H]3C[C@@H]3c3ccccc3)C(=O)[C@@H]2C1`, the values for the IC50 in [1] and in data set [2] were 21 nM and 70 nM, respectively. In data set [7], this compound came in with a CC50 of 2 nM. In addition, the fraction unbound in data set [12] was 0.044. The inhibition at 10 µM in data set [13] and in data set [14] was 50% in each case. The clearance in [3] stood at 56 mL/min/kg. In addition, the half-life in data set [4] was 2.7 h. Moreover, the Vd in [5] was determined as 8 L/kg.

As to `N#Cc1cc(Cl)c(NC(=O)N2CCN3C(=O)N([C@H]4C[C@@H]4c4ccccc4)C(=O)[C@@H]3C2)c(Cl)c1`, the IC50 is 100 nM in data set [1] and 450 nM in [2]. Also, the clearance in data set [3] was 2 mL/min/kg. In data set [4], this compound had a half-life of 5.4 h. Moreover, the Vd in data set [5] came out at 0.5 L/kg. In data set [6], the bioavailability turned out to be 56%.

As to `O=C(Nc1cccc(Cl)c1Cl)N1CCN2C(=O)N([C@@H]3C[C@H]3c3ccccc3)C(=O)[C@@H]2C1`, the IC50 in [1] came to 670 nM.
